Experimental data pooled from the literature.
Each line is one published result; the experiments were not run side by side.
Organism: Bacillus cereus

| Compound | test | test system | endpoint | value |
| --- | --- | --- | --- | --- |
| CC(=O)NC[C@H]1CN(c2ccc(N3CCOCC3)c(F)c2)C(=O)O1 | microbial growth, broth dilution | ATCC13061 | MIC | 1 µg/mL |
| O=C1NC(=S)S/C1=C\c1ccc(-c2ccc(N(c3ccccc3)c3ccccc3)cc2)cc1 | microbial killing, broth dilution | ATCC10876 | MBC | > 1000 µg/mL |
| Nc1ccc(-c2nc(-c3ccc(Oc4ccc(C(F)(F)F)cc4)cc3)no2)cc1 | microbial growth, broth dilution | ATCC13061 | MIC | 4 µg/mL |
| O=C(O)CN1C(=O)/C(=C/c2ccc(-c3ccc(N(c4ccccc4)c4ccccc4)cc3)c3ccccc23)NC1=S | microbial growth, broth dilution | ATCC10876 | MIC | > 1000 µg/mL |
| CN[C@H](CC(C)C)C(=O)N[C@H]1C(=O)N[C@@H](CC(N)=O)C(=O)N[C@H]2C(=O)N[C@H]3C(=O)N[C@H](C(=O)N[C@H](C(=O)O)c4cc(O)cc(O)c4-c4cc3ccc4O)[C@H](O)c3ccc(c(Cl)c3)Oc3cc2cc(c3O[C@@H]2O[C@H](CO)[C@@H](O)[C@H](O)[C@H]2O[C@H]2C[C@](C)(N)[C@H](O)[C@H](C)O2)Oc2ccc(cc2Cl)[C@H]1O | microbial growth, broth dilution | ATCC13061 | MIC | 1 µg/mL |
| O=C(Nc1ccc(S(=O)(=O)c2nccs2)cc1)c1cc(N=Nc2nccs2)ccc1O | microbial growth, broth dilution |  | MIC | 200 µg/mL |
| O=C(O)c1cn(C2CC2)c2cc(N3CCNCC3)c(F)cc2c1=O | microbial growth |  | MIC | 1.56 µM |
| CO[C@H]1O[C@H](COC(c2ccccc2)(c2ccccc2)c2ccccc2)[C@@H](OC(=O)c2ccc(C(C)(C)C)cc2)[C@H](OC(=O)c2ccc(C(C)(C)C)cc2)[C@H]1OC(=O)c1ccc(C(C)(C)C)cc1 | microbial growth, broth dilution |  | MIC | 0.75 µg/mL |
| O=C(O)CN1C(=O)/C(=C/c2c3ccccc3c(-c3ccc(N(c4ccccc4)c4ccccc4)cc3)c3ccccc23)SC1=S | microbial killing, broth dilution | ATCC10876 | MBC | > 1000 µg/mL |
| CNC(=O)[C@@H](C)[C@H]1C(=O)/C(=C(O)/C=C/C(C)=C/[C@@H](C)[C@H]2O[C@@]3(C)O[C@H](C=C[C@@]34CO4)[C@@H]2C)C(=O)N1[C@@H]1CC[C@H](O)[C@H](C)O1 | microbial growth |  | MIC | > 100 µM |
